In ChEMBL document CHEMBL1157948, “Triterpenoids from the resin of Styrax tonkinensis and their antiproliferative and differentiation effects in human leukemia HL-60 cells” (2006) one finds IG50 and Activity data, which are given here for nine molecules.

Assay type in all cases: functional
Experiment [1] has as its system HL-60. Kind of experiment: Growth inhibition of human HL60 cells after 3 days by trypan blue method. The method in brief: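 HL-60 cells grown in RPMI-1640 with 10% heat-inactivated FBS, 1 mM L-glutamine, penicillin/streptomycin. Log-phase cells seeded at 1 × 10⁵ cells/mL and exposed to a range of concentrations for 3 days, in triplicate. Total cells counted on a hemocytometer, with trypan blue marking nonviable cells. Growth inhibition taken relative to untreated control; IG₅₀ from regression of concentration-response data; mean ± SE of three independent experiments.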

Experiment [2] deals with HL-60. Kind of experiment: Induction of cell differentiation of human HL60 cells at 100 uM after 3 days by NBT reduction method. The method in brief:
(§1)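 HL-60 cells in RPMI-1640 with 10% heat-inactivated FBS, seeded at 1 × 10⁵ cells/mL in log phase and treated 3 days at nontoxic concentrations. Differentiation scored by NBT reduction as percentage of NBT-positive cells among 200 counted; mean ± SE of three independent experiments.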

Experiment [3] concerns HL-60. In words: Induction of cell differentiation of human HL60 cells after 3 days by NBT reduction method. On the set-up: concentration or dose not given beside the values. The method in brief:
as §1

`CC1(C)CC[C@]2(C(=O)O)CC[C@]3(C)C(=CC(=O)[C@@H]4[C@@]5(C)CC[C@H](O)C(C)(C)[C@@H]5[C@H](O)C[C@]43C)[C@@H]2C1` had an IG50 in the experiment with HL-60 [1] of 99.4 µM. In addition, in the experiment with HL-60 [2], the Activity stood at 44%.

The molecule `CC1(C)CC[C@]2(C(=O)O)CC[C@]3(C)C(=CC[C@@H]4[C@@]5(C)CCC(=O)C(C)(C)[C@@H]5CC[C@]43C)[C@@H]2[C@@H]1O` had an IG50 with HL-60 [1] of 41 µM. Also, the Activity with HL-60 [3] is <10%.

As for `CC1(C)CC[C@]2(C(=O)O)CC[C@]3(C)C(=CC[C@@H]4[C@@]5(C)CC[C@H](O)C(C)(C)[C@@H]5CC[C@]43C)[C@@H]2C1` [OLEANOLIC_ACID], the IG50 in the experiment on HL-60 [1] is 8.9 µM. For the same molecule, the Activity with HL-60 [3] is <10%.

For the molecule `CC1(C)CC[C@]2(C(=O)O)CC[C@]3(C)C(=CC[C@@H]4[C@@]5(C)CC[C@H](O)C(C)(C)[C@@H]5CC[C@]43C)[C@@H]2[C@@H]1O` [SIARESINOLIC ACID], in the experiment with HL-60 [1], the IG50 was 29 µM. Besides, the Activity with HL-60 [3] was <10%.

In the experiment on HL-60 [1], `CC1(C)CC[C@]2(C(=O)O)CC[C@]3(C)C(=CC[C@@H]4[C@@]5(C)CCC(=O)C(C)(C)[C@@H]5[C@H](O)C[C@]43C)[C@@H]2C1` gave an IG50 of 14.2 µM. Moreover, in the experiment on HL-60 [3], the Activity is <10%.

Regarding `CC1(C)CC[C@@]23CC[C@]4(C)[C@@](OC2=O)([C@@H]3C1)[C@H]1O[C@H]1[C@@H]1[C@@]2(C)CCC(=O)C(C)(C)[C@@H]2[C@H](O)C[C@]14C`, the IG50 with HL-60 [1] worked out at 41.8 µM. In the experiment with HL-60 [3], the Activity is <10%.

In the experiment with HL-60 [1], `CC1(C)CC[C@]23CC[C@]4(C)[C@@H](C(=O)C[C@@H]5[C@@]6(C)CC[C@H](O)C(C)(C)[C@@H]6CC[C@]54C)[C@@H]2[C@H]1OC3=O` returned an IG50 of 51.2 µM. For the same molecule, the Activity with HL-60 [3] is listed as <10%.

`CC1(C)CC[C@@]23CC[C@]4(C)[C@@](OC2=O)([C@@H]3C1)[C@H]1O[C@H]1[C@@H]1[C@@]2(C)CC[C@H](O)C(C)(C)[C@@H]2[C@H](O)C[C@]14C` registered an IG50 in the experiment on HL-60 [1] of 27.5 µM. Besides, in the experiment on HL-60 [3], the Activity is reported as <10%.

`CC1(C)CC[C@]2(C(=O)O)CC[C@]3(C)C(=CC[C@@H]4[C@@]5(C)CC[C@H](O)C(C)(C)[C@@H]5[C@H](O)C[C@]43C)[C@@H]2C1` [SUMARESINOLIC ACID] displayed an IG50 with HL-60 [1] of 30.2 µM. Moreover, the Activity with HL-60 [3] was <10%.
